Key:
[1] = Induction of singlet oxygen formation in DMF assessed as photodegradation of DPBF at 4 uM; format: physicochemical
Summary of the method: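 Singlet oxygen generation measured in DMF with 1,3-diphenylisobenzofuran as scavenger. Scavenger photodegradation followed as the fall in absorbance at 415 nm over time, with ZnPc as the reference.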

[2] = tested on: KB; test: Cellular uptake in human KB cells overexpressing folate receptor at 1 uM after 24 hrs by bright field microscopy-based fluorescence assay; format: ADME, cell-based
Summary of the method: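 About 2 × 10^5 KB cells grown overnight on coverslips, then exposed to conjugate (1.0 μM) in folic acid free medium for 24 h at 37 °C. PBS rinse; confocal imaging with 633 nm He-Ne excitation and emission collected at 650−750 nm. Mean intracellular fluorescence taken over 50 cells per sample, reported as mean ± SD.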

[3] = tested on: MCF7; test: Cytotoxicity against human MCF7 cells expressing low level of folate receptor assessed as cell viability at 80 uM after 24 hrs by MTT assay in absence of halogen light; format: cell-based; conditions: mcf7, 24 h
[4] = tested on: MCF7; test: Photocytotoxicity against human MCF7 cells expressing low level of folate receptor assessed as cell viability incubated for 24 hrs followed by halogen light illumination measured after 20 mins by MTT assay; format: functional, cell-based
Summary of the method: (§1)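 Cells seeded at about 1 × 10^4 (KB) or 2 × 10^4 (MCF-7) per well, grown overnight, then exposed to serial dilutions in folic acid free RPMI 1640. Dilutions came from 1.6 mM DMF stocks taken to 80 μM with aqueous Tween 80. After PBS rinse and fresh medium, cells were illuminated (halogen lamp, λ > 610 nm, 40 mW cm−2, 20 min, 48 J cm−2) and kept overnight at 37 °C. Read by MTT (3 h) with SDS/isopropanol solubilisation and A540. Viability is relative to wells without compound; three experiments in quadruplicate, mean ± SEM.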

[5] = tested on: MCF7; test: Selectivity ratio of IC50 for human MCF7 cells expressing low level of folate receptor to IC50 for human KB cells overexpressing folate receptor; format: functional; summary of the method: as §1
[6] = tested on: KB; test: Cytotoxicity against human KB cells overexpressing folate receptor assessed as cell viability at 80 uM after 24 hrs by MTT assay in absence of halogen light; format: cell-based
[7] = Cellular uptake in endoplasmic reticulum of human KB cells overexpressing folate receptor at 1 uM after 24 hrs by ER-tracker green based-confocal microscopic analysis; format: ADME, cell-based
Summary of the method: (§2)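 KB cells (about 1 × 10^5 on coverslips, overnight at 37 °C, 5% CO2) given conjugate at 1 μM in folic acid free medium for 24 h. Then 15 min with Lyso-Tracker Green DND 26 (4.0 μM in medium), Mito-Tracker Green FM (0.2 μM in medium) or ER-Tracker Green (1.0 μM in PBS). PBS rinse; confocal imaging with 488 nm argon and 633 nm He-Ne lasers.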

[8] = tested on: KB; test: Photocytotoxicity against human KB cells overexpressing folate receptor assessed as cell viability incubated for 24 hrs followed by halogen light illumination measured after 20 mins by MTT assay; format: functional, cell-based; summary of the method: as §1
[9] = Cellular uptake in lysosome of human KB cells overexpressing folate receptor at 1 uM after 24 hrs by lyso-tracker DND 26-based confocal microscopic analysis; format: ADME, cell-based; summary of the method: as §2
[10] = tested on: KB; test: Cellular uptake in human KB cells overexpressing folate receptor at 5 uM after 24 hrs by bright field microscopy-based fluorescence assay; format: ADME, cell-based
Summary of the method: (§3)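 KB or MCF-7 cells (about 2 × 10^5 on coverslips, overnight at 37 °C, 5% CO2) incubated 24 h with 5.0 μM conjugate in folic acid free medium. PBS rinse; inverted microscope with 630 nm excitation, emission collected above 660 nm. Mean intracellular fluorescence from 24 cells per sample (mean ± SD), compared between the two lines.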

[11] = Ratio of cellular uptake in human KB cells to human MCF7 cells at 5 uM after 24 hrs; format: ADME, cell-based; conditions: mcf7, 24 h; summary of the method: as §3
[12] = tested on: KB; test: Photocytotoxicity against human KB cells overexpressing folate receptor assessed as cell viability at IC50 incubated for 24 hrs followed by halogen light illumination measured after 20 mins by MTT assay in presence of free folic acid; format: functional
[13] = Cellular uptake in mitochondria of human KB cells overexpressing folate receptor at 1 uM after 24 hrs by mito-tracker green FM-based confocal microscopic analysis; format: ADME; summary of the method: as §2
[14] = tested on: MCF7; test: Cellular uptake in human MCF7 cells expressing low level of folate receptor at 5 uM after 24 hrs by bright field microscopy-based fluorescence assay; format: ADME, cell-based; conditions: mcf7, 24 h; summary of the method: as §3

Activity [1] | Drug uptake [2] | Drug uptake [7] | Drug uptake [9] | Drug uptake [10] | Ratio [11] | Drug uptake [13] | Drug uptake [14] | SMILES | Activity [3] | IC50 [4] | Ratio IC50 [5] | Activity [6] | IC50 [8] | Activity [12]
Active | Active | Active | Active |  |  |  |  | COCCOCCOCCOc1ccc(/C=C/C2=[N+]3C(=C(c4ccc(OCCOCCOCCOCc5cn(CCOCCOCCNC(=O)CC[C@H](NC(=O)c6ccc(NCc7cnc8nc(N)[nH]c(=O)c8n7)cc6)C(=O)O)nn5)cc4)c4c(C)c(I)c(/C=C/c5ccc(OCCOCCOCCOC)cc5)n4[B-]3(F)F)C(C)=C2I)cc1 | Non-toxic | 1000 nM | 6 | Non-toxic | 180 nM | 
 |  |  |  |  |  |  |  | Nc1nc(=O)c2nc(CNc3ccc(C(=O)N[C@@H](CCC(=O)O)C(=O)O)cc3)cnc2[nH]1 [FOLIC ACID] |  |  |  |  | 500 nM | 
 |  |  |  |  |  |  |  | C#CCOCCOCCOCCOc1ccc(C2=C3C(C)=C(I)C(/C=C/c4ccc(OCCOCCOCCOC)cc4)=[N+]3[B-](F)(F)n3c(/C=C/c4ccc(OCCOCCOCCOC)cc4)c(I)c(C)c32)cc1 |  | 60 nM | 3 |  | 20 nM | 
Active | Active | Active | Active | Active | 5 | Not Active | Not Active | COCCOCCOCCOc1ccc(/C=C/C2=[N+]3C(=C(c4ccc(OCc5cn(CCOCCOCCNC(=O)CC[C@H](NC(=O)c6ccc(NCc7cnc8nc(N)[nH]c(=O)c8n7)cc6)C(=O)O)nn5)cc4)c4c(C)c(I)c(/C=C/c5ccc(OCCOCCOCCOC)cc5)n4[B-]3(F)F)C(C)=C2I)cc1 | Non-toxic | 2560 nM | 43 | Non-toxic | 60 nM | 94%

From ChEMBL document CHEMBL3085657, “Preparation and in vitro photodynamic activities of folate-conjugated distyryl boron dipyrromethene based photosensitizers” (J Med Chem, 2013)
